By EC50 is commonly meant the concentration giving half of the maximal effect.

The structures appear in SMILES notation. Where a name gives a salt, the structure may show the parent alone. The source made the active and inactive calls. The calls are words filed in the database; no cut-off is given here.

6 compounds from ChEMBL document CHEMBL1681634, “Acyloxy nitroso compounds as nitroxyl (HNO) donors: kinetics, reactions with thiols, and vasodilation properties” (J Med Chem, 2011) can be followed below.

For experiment [1], the system named is Thoracic aorta. Nature of the experiment: Potentiation of Angeli's salt induced- vasodilatory activity in Sprague-Dawley rat thoracic aorta at 1 mM. Type of experiment: functional, tissue-based. A digest of the protocol: (§1)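 Male Sprague-Dawley rat (200-250 g) thoracic aorta rings, 2-4 mm, in Krebs-Henseleit buffer at 37°C, pH 7.45, 2 g basal tension, 1 hr equilibration, 70 mM KCl viability check. Pretreated with L-NAME (100 μM) and indomethacin (5 μM), then preconstricted with phenylephrine (100 nM). Donors added cumulatively; relaxation is delta tension as percent of maximal PE constriction. Sigmoidal fits by non-linear regression give EC50.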

In experiment [2] the test system is Thoracic aorta. Nature of the experiment: Potentiation of 1-Nitrosocyclohexyl trifluoroacetate induced- vasodilatory activity in Sprague-Dawley rat thoracic aorta at 1 mM. Type of experiment: functional, tissue-based. A digest of the protocol: as §1
Experiment [3] relates to Thoracic aorta. The experiment is described as follows: Potentiation of 1-Nitrosocyclohexyl acetate induced- vasodilatory activity in Sprague-Dawley rat thoracic aorta at 1 mM. Type of experiment: functional, tissue-based. A digest of the protocol:
as §1

Experiment [4] relates to Thoracic aorta. The experiment is described as follows: Potentiation of MahmaNonoate induced- vasodilatory activity in Sprague-Dawley rat thoracic aorta at 1 mM. Type of experiment: functional, tissue-based. The essentials:
as §1

The subject of experiment [5] is Thoracic aorta. The experiment is described as follows: Vasodilatory activity in Sprague-Dawley rat thoracic aorta assessed as relaxation of phenylephrine-induced vasoconstriction at 0.01 nM to 100 uM. Type of experiment: functional, tissue-based. A digest of the protocol:
as §1

Experiment [6] concerns Thoracic aorta. The experiment is described as follows: Vasodilatory activity in Sprague-Dawley rat thoracic aorta assessed as relaxation of phenylephrine-induced vasoconstriction compound treated 5 mins after 1 uM soluble guanylate cyclase inhibitor ODQ treatment. Type of experiment: functional, tissue-based. The essentials: as §1
Experiment [7] concerns Thoracic aorta. Nature of the experiment: Vasodilatory activity in Sprague-Dawley rat thoracic aorta assessed as relaxation of phenylephrine-induced vasoconstriction compound treated 5 mins after 200 uM NO-scavenger C-PTIO treatment. Type of experiment: functional, tissue-based. The essentials:
as §1

Experiment [8] relates to Thoracic aorta. The experiment is described as follows: Inhibition of Angeli's salt induced- vasodilatory activity in Sprague-Dawley rat thoracic aorta at 0.1 to 1 mM. Type of experiment: functional, tissue-based. The essentials: as §1
Experiment [9] relates to Thoracic aorta. Nature of the experiment: Inhibition of 1-Nitrosocyclohexyl trifluoroacetate induced- vasodilatory activity in Sprague-Dawley rat thoracic aorta at 0.1 to 1 mM. Type of experiment: functional, tissue-based. A digest of the protocol:
as §1

For experiment [10], the system named is Thoracic aorta. Nature of the experiment: Inhibition of 1-Nitrosocyclohexyl acetate induced- vasodilatory activity in Sprague-Dawley rat thoracic aorta at 0.1 to 1 mM. Type of experiment: functional, tissue-based. A digest of the protocol:
as §1

Experiment [11] deals with Thoracic aorta. The experiment is described as follows: Vasodilatory activity in Sprague-Dawley rat thoracic aorta assessed as relaxation of phenylephrine-induced vasoconstriction at 0.01 nM to 1 uM in presence of 21% oxygen. Type of experiment: functional, tissue-based. A digest of the protocol:
as §1

Experiment [12] deals with Thoracic aorta. Nature of the experiment: Vasodilatory activity in Sprague-Dawley rat thoracic aorta assessed as relaxation of phenylephrine-induced vasoconstriction at 0.01 nM to 1 uM in presence of 1% oxygen. Type of experiment: functional, tissue-based. A digest of the protocol: as §1
For experiment [13], the system named is Thoracic aorta. Nature of the experiment: Vasodilatory activity in Sprague-Dawley rat thoracic aorta assessed as relaxation of phenylephrine-induced vasoconstriction at 0.01 nM to 1 uM in presence 100 U/ml SOD at 21% oxygen. Type of experiment: functional, tissue-based. The essentials:
as §1

For experiment [14], the species on record is Rattus norvegicus. The experiment is described as follows: Vasodilatory activity in rat aorta assessed as relaxation of phenylephrine-induced vasoconstriction.
For experiment [15], the species on record is Rattus norvegicus. The experiment is described as follows: Vasodilatory activity in rat thoracic aorta assessed as relaxation of phenylephrine-induced vasoconstriction.
Experiment [16] is filed under the species Rattus norvegicus. The experiment is described as follows: Ratio of compound EC50 to Angeli's salt EC50 for vasodilatory activity in rat aorta.
The species entered for experiment [17] is Rattus norvegicus. Nature of the experiment: Ratio of compound EC50 to Angeli's salt EC50 for vasodilatory activity in rat thoracic aorta.

Regarding `CC(=O)N[C@@H](CS)C(=O)O`, the result in the experiment with Thoracic aorta [1] and in the experiment with Thoracic aorta [2] was Active. The result in the experiment on Thoracic aorta [3] and with Thoracic aorta [4] was inactive.
Take `CNCCCCCCN(C)N(O)N=O`: the Activity entry with Thoracic aorta [5] is “Dose-dependent effect”. Moreover, the outcome with Thoracic aorta [6], in the experiment with Thoracic aorta [7], in the experiment with Thoracic aorta [3] and with Thoracic aorta [4] was inactive.
As for `N[C@@H](CCC(=O)N[C@@H](CS)C(=O)NCC(=O)O)C(=O)O`, the inhibition result in the experiment with Thoracic aorta [8] and in the experiment with Thoracic aorta [9] was “Active” throughout. In addition, the inhibition entry in the experiment on Thoracic aorta [10] was “inactive”.
Regarding `CC(=O)OC1(N=O)CCCCC1` [1-NITROSOCYCLOHEXYL ACETATE], the Activity result in the experiment on Thoracic aorta [5] was “Dose-dependent effect”. Further, the outcome with Thoracic aorta [6], with Thoracic aorta [7], in the experiment on Thoracic aorta [3] and in the experiment with Thoracic aorta [4] was inactive. The result in the experiment with Thoracic aorta [11], with Thoracic aorta [12] and with Thoracic aorta [13] was Active. Further, the inhibition entry in the experiment on Thoracic aorta [10] is “inactive”. Moreover, the EC50 in the experiment listed under Rattus norvegicus [14] and in the experiment listed under Rattus norvegicus [15] was 10000 nM throughout.
In the case of `O=NC1(OC(=O)C(F)(F)F)CCCCC1` [1-NITROSOCYCLOHEXYL TRIFLUOROACETATE], the Activity result with Thoracic aorta [5] is “Dose-dependent effect”. In addition, the outcome with Thoracic aorta [6] and in the experiment on Thoracic aorta [7] was inactive. Besides, the result in the experiment with Thoracic aorta [11], in the experiment with Thoracic aorta [12], in the experiment with Thoracic aorta [13], with Thoracic aorta [1] and with Thoracic aorta [2] was Active. Further, the inhibition entry in the experiment with Thoracic aorta [8] and in the experiment on Thoracic aorta [9] was “Active” throughout. The “Ratio EC50” value in the experiment listed under Rattus norvegicus [16] and in the experiment listed under Rattus norvegicus [17] was 10 in each case. Further, the EC50 in the experiment filed under Rattus norvegicus [14] and in the experiment filed under Rattus norvegicus [15] was 880 nM throughout.
As for `[O-][N+]([O-])=NO` [ANGELI'S SALT], in the experiment on Thoracic aorta [5], the Activity result is “Dose-dependent effect”. Also, the result with Thoracic aorta [6], in the experiment with Thoracic aorta [7] and in the experiment on Thoracic aorta [12] was inactive. The result in the experiment on Thoracic aorta [11], in the experiment on Thoracic aorta [13], with Thoracic aorta [1] and in the experiment with Thoracic aorta [2] was Active. The inhibition result with Thoracic aorta [8] and in the experiment with Thoracic aorta [9] was “Active” throughout. In addition, the EC50 in the experiment listed under Rattus norvegicus [14] and in the experiment listed under Rattus norvegicus [15] was 82 nM in each case.
